From publication PMC2587418 (Journal of medicinal chemistry, 2008)
Read-outs that look alike come from different tables or passages of the source.

How the values were obtained:
[1] = type: in vivo, rat; settings: pretreated with 3 (10 mg/kg i.v.)
In short: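 Adult male Sprague-Dawley rats (225–250 g) were pretreated by tail vein with a selective CB1 inverse agonist (10 mg/kg, i.v.) or its vehicle. After 15 min they received the test compound (30 μg/kg, i.v.) and were killed by cervical dislocation at 0.25, 0.5, 1, 2, 4 or 8 h, three rats per time point. Frontal cortex was weighed, homogenised in four volumes MeCN with 0.1% HCO2H, and quantified by LC-MS.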

[2] = biological target: human CB1 receptors (Homo sapiens, UniProt P21554); assay: CB1 GTPγ35S potency assay; type: biochemical; settings: ratio of CB2 Kb to CB1 Kb; fold
Chain of human CB1 receptors (P21554 whole entry): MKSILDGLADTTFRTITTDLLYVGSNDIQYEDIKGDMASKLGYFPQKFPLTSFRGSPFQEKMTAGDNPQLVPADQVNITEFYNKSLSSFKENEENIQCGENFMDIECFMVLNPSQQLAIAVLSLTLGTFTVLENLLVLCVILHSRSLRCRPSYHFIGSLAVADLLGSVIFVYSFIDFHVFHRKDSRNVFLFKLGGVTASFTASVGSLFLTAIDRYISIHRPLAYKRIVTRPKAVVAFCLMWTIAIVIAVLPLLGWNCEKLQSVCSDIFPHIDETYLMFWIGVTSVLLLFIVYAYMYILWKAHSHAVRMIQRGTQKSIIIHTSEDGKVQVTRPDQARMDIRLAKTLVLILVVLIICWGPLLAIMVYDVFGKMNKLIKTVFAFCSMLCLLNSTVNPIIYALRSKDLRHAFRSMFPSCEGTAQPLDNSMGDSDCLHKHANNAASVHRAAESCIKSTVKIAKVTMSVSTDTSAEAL

[3] = monkey; within 10-20 min after injection; cited from earlier work

| SMILES | Ligand quantifiability in frontal cerebral cortex ([1]; at 4 h after injection) | CB1 versus CB2 selectivity [2] | Ligand quantifiability in frontal cerebral cortex ([1]; at 2 h after injection) | Brain standardized uptake value [3] |
| --- | --- | --- | --- | --- |
| COc1cccc([C@H]2C[C@@H](N[C@H](C)c3ccccc3)C(=O)N2c2ccc(C(F)(F)F)cc2)c1 [Ligand 8, (3R,5R)-5-(3-Methoxy-phenyl)-3-((R)-1-phenyl-ethylamino)-1-(4-trifluoromethyl-phenyl)-pyrrolidin-2-one] | not quantifiable | – | – | – |
| COc1cccc([C@H]2C[C@@H](N[C@H](C)c3ccc(F)cc3)C(=O)N2c2ccc(C(F)(F)F)cc2)c1 [Ligand 16, (3R,5R)-3-[(R)-1-(4-Fluoro-phenyl)-ethylamino]-5-(3-methoxy-phenyl)-1-(4-trifluoromethyl-phenyl)-pyrrolidin-2-one] | – | 2,160 | – | – |
| C[C@@H](N[C@@H]1C[C@H](c2cccc(OCF)c2)N(c2ccc(C(F)(F)F)cc2)C1=O)c1ccccc1 [Ligand 20, (3R,5R)-5-(3-Fluoromethoxy-phenyl)-3-((R)-1-phenyl-ethylamino)-1-(4-trifluoromethyl-phenyl)-pyrrolidin-2-one] | not quantifiable | 3,580 | – | – |
| C[C@@H](N[C@@H]1C[C@H](c2cccc(OCCF)c2)N(c2ccc(C(F)(F)F)cc2)C1=O)c1ccccc1 [Ligand 22, (3R,5R)-5-[3-(2-Fluoro-ethoxy)-phenyl]-3-((R)-1-phenyl-ethylamino)-1-(4-trifluoromethyl-phenyl)-pyrrolidin-2-one] | – | >19,500 | could not be quantified | – |
| C[C@@H](N[C@@H]1C[C@H](c2cccc(O[11CH3])c2)N(c2ccc(C(F)(F)F)cc2)C1=O)c1ccccc1 [[^11C]8, [methyl-^11C](3R,5R)-5-(3-methoxy-phenyl)-3-((R)-1-phenyl-ethylamino)-1-(4-trifluoromethyl-phenyl)-pyrrolidin-2-one] | – | – | – | ~600 % SUV |
